Calls of active or inactive are those of the source. No cut-off for these calls is given here.
Assays:
[1] = biological target: T1, Polyunsaturated fatty acid 5-lipoxygenase (Homo sapiens) (UniProt P09917); assay: Inhibition of human recombinant 5-LO expressed in Escherichia coli BL21 using arachidonic acid as substrate assessed as residual activity at 10 uM preincubated for 10 mins followed by substrate addition and measured after 10 mins by RP-HPLC analysis relative to control; settings: time 20.0 min
T1 sequence (whole entry): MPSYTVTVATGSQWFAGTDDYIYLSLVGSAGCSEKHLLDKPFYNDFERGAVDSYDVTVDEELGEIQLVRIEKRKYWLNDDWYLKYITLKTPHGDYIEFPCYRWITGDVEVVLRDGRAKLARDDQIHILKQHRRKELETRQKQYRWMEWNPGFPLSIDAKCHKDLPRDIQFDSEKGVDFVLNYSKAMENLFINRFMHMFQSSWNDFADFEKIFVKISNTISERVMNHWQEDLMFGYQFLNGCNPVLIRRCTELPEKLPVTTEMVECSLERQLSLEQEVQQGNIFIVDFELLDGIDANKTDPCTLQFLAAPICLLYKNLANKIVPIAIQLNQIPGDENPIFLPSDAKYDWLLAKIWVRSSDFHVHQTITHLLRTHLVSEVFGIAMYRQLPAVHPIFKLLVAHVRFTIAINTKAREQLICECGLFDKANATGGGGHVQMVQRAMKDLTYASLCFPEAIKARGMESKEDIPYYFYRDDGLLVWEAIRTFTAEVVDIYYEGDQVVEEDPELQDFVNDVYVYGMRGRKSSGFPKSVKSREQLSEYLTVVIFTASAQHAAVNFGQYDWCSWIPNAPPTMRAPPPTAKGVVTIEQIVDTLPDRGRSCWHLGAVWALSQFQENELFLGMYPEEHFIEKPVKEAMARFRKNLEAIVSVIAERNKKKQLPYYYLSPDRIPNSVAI

Macrophage = assay: Inhibition of 5-LO product formation in Staphylococcus aureus activated human monocyte derived macrophages at 10 uM preincubated for 15 mins followed by Staphylococcus aureus activation for 90 mins by UPLC-MS/MS analysis; assay type: functional, cell-based; settings: time 105.0 min
J774.A1 [2] = assay: Modulation of IL-6 production in LPS-stimulated mouse J774.A1 cells at 1 uM incubated for 24 hrs by ELISA; assay type: functional, cell-based
In short: (§1)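 Murine J774A.1 macrophages were stimulated with LPS and exposed to test compounds. IL-6 and PGE2 released were measured in pg/mL. Mean ± SD.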

J774.A1 [3] = assay: Modulation of PGE2 production in LPS-stimulated mouse J774.A1 cells at 1 uM incubated for 24 hrs by ELISA; assay type: functional, cell-based; in short: as §1
Mus musculus [4] = assay: (§2) Anti-inflammatory activity against CD-1 mouse model of zymosan-induced peritonitis assessed as reduction in leucocyte recruitment in lavage fluid at 1 to 10 mg/kg, ip pretreated with zymosan for 30 mins followed by compound addition and measured after 4 to 24 hrs by TC10 automated cell counter analysis; assay type: functional, organism-based; settings: dose 1-10 mg/kg, time 4-24 hrs
In short: (§3)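 Mice got zymosan 500 mg/kg i.p.; test compound was injected i.p. 30 min later. PBS-only controls were included, along with a dexamethasone (3 mg/kg) reference group. Peritoneal exudate was collected at 4 and 24 h. Total cells were counted, and IL-1β, IL-6, PGE2 and IL-10 were measured in exudate, normalized to exudate levels. Mean ± SD.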

Mus musculus [5] = assay: Anti-inflammatory activity against CD-1 mouse model of zymosan-induced peritonitis assessed as reduction in IL-1beta level at 10 mg/kg, ip pretreated with zymosan for 30 mins followed by compound addition and measured after 4 to 24 hrs by ELISA; assay type: functional, organism-based; settings: time 4-24 hrs; in short: as §3
Mus musculus [6] = assay: Anti-inflammatory activity against CD-1 mouse model of zymosan-induced peritonitis assessed as reduction in IL-6 level at 10 mg/kg, ip pretreated with zymosan for 30 mins followed by compound addition and measured after 4 to 24 hrs by ELISA; assay type: functional, organism-based; settings: time 4-24 hrs; in short: as §3
Mus musculus [7] = assay: Anti-inflammatory activity against CD-1 mouse model of zymosan-induced peritonitis assessed as reduction in PGE2 level at 10 mg/kg, ip pretreated with zymosan for 30 mins followed by compound addition and measured after 4 to 24 hrs by ELISA; assay type: functional, organism-based; settings: time 4-24 hrs; in short: as §3
Mus musculus [8] = assay: Anti-inflammatory activity against CD-1 mouse model of zymosan-induced peritonitis assessed as reduction in IL-10 level at 10 mg/kg, ip pretreated with zymosan for 30 mins followed by compound addition and measured after 24 hrs by ELISA; assay type: functional, organism-based; in short: as §3
A549 = assay: Inhibition of PGE2 biosynthesis in IL-1β stimulated human A549 cells incubated for 24 hrs by ELISA; settings: dose 5-10 µM
[9] = biological target: T2, Polyunsaturated fatty acid 5-lipoxygenase (Homo sapiens, UniProt P09917); assay: Inhibition of human recombinant 5-LO expressed in Escherichia coli BL21 using arachidonic acid as substrate preincubated for 10 mins followed by substrate addition and measured after 10 mins by RP-HPLC analysis
T2 sequence (P09917 whole entry): T1 sequence (whole entry)

Mus musculus [10] = assay: as §2, with “peritoneal cavity” for “lavage fluid”, “3” for “1 to 10”; assay type: functional, organism-based; settings: time 4-24 hrs
Mus musculus [11] = assay: Anti-inflammatory activity against CD-1 mouse model of zymosan-induced peritonitis assessed as reduction in IL-1beta level at 3 mg/kg, ip pretreated with zymosan for 30 mins followed by compound addition and measured after 4 to 24 hrs by ELISA; assay type: functional, organism-based; settings: time 4-24 hrs
Mus musculus [12] = assay: Anti-inflammatory activity against CD-1 mouse model of zymosan-induced peritonitis assessed as reduction in IL-6 level at 3 mg/kg, ip pretreated with zymosan for 30 mins followed by compound addition and measured after 4 to 24 hrs by ELISA; assay type: functional, organism-based; settings: time 4-24 hrs
Mus musculus [13] = assay: Anti-inflammatory activity against CD-1 mouse model of zymosan-induced peritonitis assessed as reduction in PGE2 level at 3 mg/kg, ip pretreated with zymosan for 30 mins followed by compound addition and measured after 4 to 24 hrs by ELISA; assay type: functional, organism-based; settings: time 4-24 hrs
Mus musculus [14] = assay: Anti-inflammatory activity against CD-1 mouse model of zymosan-induced peritonitis assessed as reduction in IL-10 level at 3 mg/kg, ip pretreated with zymosan for 30 mins followed by compound addition and measured after 24 hrs by ELISA; assay type: functional, organism-based

| Compound | Activity [1] [%] | 5-LO product formation inhibition (active/inactive) (Macrophage) | Activity (J774.A1 [2]) | Activity (J774.A1 [3]) | inhibition (A549) | IC50 [9] [µM] | other results |
| --- | --- | --- | --- | --- | --- | --- | --- |
| O=C(Nc1nnc(-c2ccc(-c3cccc(O)c3)cc2)s1)c1ccccc1Br | 125 | Active | Active | Active |  |  | Activity (Mus musculus [4]): Active; Activity (Mus musculus [5]): Active; Activity (Mus musculus [6]): Active; Activity (Mus musculus [7]): Active; Activity (Mus musculus [8]): Active |
| Nc1ccccc1-c1ccc(-c2nnc(NC(=O)c3c(Cl)ccnc3Cl)s2)cc1 | 75.9 | Active |  |  | Dose-Dependent Effect |  |  |
| Cc1cc(C(=O)Nc2nnc(-c3ccc(-c4cccc(O)c4)cc3)s2)cc(Cl)n1 |  | inactive |  |  |  |  |  |
| Nc1ccccc1-c1ccc(-c2nnc(NC(=O)c3ccccc3Br)s2)cc1 |  | Active | inactive | Active | Dose-Dependent Effect | 24.3 |  |
| Cc1cc(C(=O)Nc2nnc(-c3ccc(-c4ccccc4N)cc3)s2)cc(Cl)n1 |  | Active |  |  | Dose-Dependent Effect | 42.8 |  |
| C[C@@H]1C[C@H]2[C@@H]3CCC4=CC(=O)C=C[C@]4(C)[C@@]3(F)[C@@H](O)C[C@]2(C)[C@@]1(O)C(=O)CO |  |  |  |  |  |  | Activity (Mus musculus [10]): Active; Activity (Mus musculus [11]): Active; Activity (Mus musculus [12]): Active; Activity (Mus musculus [13]): Active; Activity (Mus musculus [14]): Active |

Source: ChEMBL document CHEMBL5223158, “Identification of 2-Aminoacyl-1,3,4-thiadiazoles as Prostaglandin E2 and Leukotriene Biosynthesis Inhibitors” (ACS Med Chem Lett, 2023)
